Measured values as given in ChEMBL document CHEMBL4229391, “Divergent synthesis of thapsigargin analogs” (Bioorg Med Chem Lett, 2018).

Experiments:
Assay type in all cases: cell-based
[1] = Inhibition of SERCA in human HeLa cells assessed as increase in cytosolic calcium level measured over 300 secs by Fluo-4 NW dye based FLIPR analysis
Outline: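 Fluo-4 NW-loaded HeLa cells (25,000/well, overnight culture in MEM/10% FBS) received 10-point titrations (10 uM – 38 pM in-assay) in HBSS/20 mM HEPES. Fluorescence was recorded for 300 s. Peak signals, normalized to thapsigargin and 0.2% DMSO buffer controls, were fitted to a log agonist-response model. The midpoint concentration is reported as IC50. Values are mean ± SD of three independent determinations, each run in duplicate.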

HeLa [2] = assay: Inhibition of SERCA in human HeLa cells assessed as increase in cytosolic calcium level at 1.00 x 10^-5M measured over 300 secs by Fluo-4 NW dye based FLIPR analysis relative to control
Outline: (§1)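 HeLa cells were seeded at 25,000/well in MEM + 10% FBS and grown overnight at 37°C, 5% CO2. They were loaded with Fluo-4 NW (30 min at 37°C, then 30 min at RT). Compound was added in HBSS/20 mM HEPES, one point of a 10-point in-assay range (10 uM – 38 pM). Fluorescence (ex 470-495, em 515-575 nm) was read for 300 s. Peak signal was normalized to thapsigargin (=100%) and buffer (0.2% DMSO) controls.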

HeLa [3] = assay: Inhibition of SERCA in human HeLa cells assessed as increase in cytosolic calcium level at 2.50 x 10^-6M measured over 300 secs by Fluo-4 NW dye based FLIPR analysis relative to control; outline: as §1
HeLa [4] = assay: Inhibition of SERCA in human HeLa cells assessed as increase in cytosolic calcium level at 6.25 x 10^-7M measured over 300 secs by Fluo-4 NW dye based FLIPR analysis relative to control; outline: as §1
HeLa [5] = assay: Inhibition of SERCA in human HeLa cells assessed as increase in cytosolic calcium level at 1.56 x 10^-7M measured over 300 secs by Fluo-4 NW dye based FLIPR analysis relative to control; outline: as §1
HeLa [6] = assay: Inhibition of SERCA in human HeLa cells assessed as increase in cytosolic calcium level at 3.91 x 10^-8M measured over 300 secs by Fluo-4 NW dye based FLIPR analysis relative to control; outline: as §1
HeLa [7] = assay: Inhibition of SERCA in human HeLa cells assessed as increase in cytosolic calcium level at 9.77 x 10^-9M measured over 300 secs by Fluo-4 NW dye based FLIPR analysis relative to control
Outline: (§2)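 HeLa cells seeded at 25,000/well in MEM + 10% FBS and kept overnight at 37°C, 5% CO2. They were loaded with FLUO-4 NW (30 min 37°C, then 30 min RT) in HBSS/20 mM HEPES. Compounds were added from DMSO in a 10-point titration (in-assay 10 uM–38 pM). Fluorescence (ex 470-495, em 515-575 nm) was read 300 s. Signal maxima were normalized to thapsigargin (100%) and buffer/0.2% DMSO controls. Three independent runs in duplicate.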

HeLa [8] = assay: Inhibition of SERCA in human HeLa cells assessed as increase in cytosolic calcium level at 2.44 x 10^-9M measured over 300 secs by Fluo-4 NW dye based FLIPR analysis relative to control; outline: as §2
HeLa [9] = assay: Inhibition of SERCA in human HeLa cells assessed as increase in cytosolic calcium level at 6.10 x 10^-10M measured over 300 secs by Fluo-4 NW dye based FLIPR analysis relative to control; outline: as §2
HeLa [10] = assay: Inhibition of SERCA in human HeLa cells assessed as increase in cytosolic calcium level at 1.53 x 10^-10M measured over 300 secs by Fluo-4 NW dye based FLIPR analysis relative to control; outline: as §2
HeLa [11] = assay: Inhibition of SERCA in human HeLa cells assessed as increase in cytosolic calcium level at 3.81 x 10^-11M measured over 300 secs by Fluo-4 NW dye based FLIPR analysis relative to control; outline: as §1

**Q.** Which results are given for CCCCCCCC(=O)O[C@H]1[C@H]2C(=C(C)[C@@H]1OC(=O)c1sccc1C)[C@@H]1OC(=O)[C@@](C)(O)[C@@]1(O)[C@@H](OC(=O)CCC)C[C@]2(C)OC(C)=O?
**A.** IC50 [1]: 30 to 119 nM; inhibition (HeLa [2]): 92 to 101%; inhibition (HeLa [3]): 86.7 to 101%; inhibition (HeLa [4]): 83.7 to 102%; inhibition (HeLa [5]): 57 to 99.4%; inhibition (HeLa [6]): -6.6 to 60.1%; inhibition (HeLa [7]): -6.6 to 10%; inhibition (HeLa [8]): -7.7 to 1.6%; inhibition (HeLa [9]): -4.2 to 0.8%; inhibition (HeLa [10]): -2.6 to 0.5%; inhibition (HeLa [11]): -2.2 to 3.1%

**Q.** Which results are given for C/C=C(/C)C(=O)O[C@H]1C(C)=C2[C@H]([C@@H]1OC(=O)CCCCCCC)[C@@](C)(OC(C)=O)C[C@H](OC(=O)CCC)[C@@]1(O)[C@H]2OC(=O)[C@@]1(C)O [THAPSIGARGIN]?
**A.** IC50 [1]: 28.5 to 51 nM; inhibition (HeLa [2]): 89 to 107%; inhibition (HeLa [3]): 92.9 to 105%; inhibition (HeLa [4]): 90.4 to 109%; inhibition (HeLa [5]): 67.6 to 103%; inhibition (HeLa [6]): 37.6 to 75.1%; inhibition (HeLa [7]): -2.7 to 10.5%; inhibition (HeLa [8]): -4.1 to 1.4%; inhibition (HeLa [9]): -5 to 0.6%; inhibition (HeLa [10]): -1.7 to 0.1%; inhibition (HeLa [11]): -2.3 to 2.9%

**Q.** What does the source list for CCCCCCCC(=O)O[C@H]1[C@H]2C(=C(C)[C@@H]1OC(=O)[C@H](C)CC)[C@@H]1OC(=O)[C@@](C)(O)[C@@]1(O)[C@@H](OC(=O)CCC)C[C@]2(C)OC(C)=O?
**A.** IC50 [1]: 57.7 to 104 nM; inhibition (HeLa [2]): 87.4 to 108%; inhibition (HeLa [3]): 88.1 to 106%; inhibition (HeLa [4]): 91.7 to 104%; inhibition (HeLa [5]): 71.9 to 87.8%; inhibition (HeLa [6]): 8.1 to 45.8%; inhibition (HeLa [7]): 1 to 7.1%; inhibition (HeLa [8]): -1.6 to 3.6%; inhibition (HeLa [9]): -0.7 to 1.9%; inhibition (HeLa [10]): -4.3 to 1.5%; inhibition (HeLa [11]): -0.7 to 2.6%

**Q.** For CCCCCCCC(=O)O[C@H]1[C@H]2C(=C(C)[C@@H]1OC(=O)c1cccs1)[C@@H]1OC(=O)[C@@](C)(O)[C@@]1(O)[C@@H](OC(=O)CCC)C[C@]2(C)OC(C)=O, which IC50 [1] is on record?
**A.** Its IC50 is 71.5 to 117 nM.

**Q.** And the inhibition (HeLa [2])?
**A.** The inhibition was 92.9 to 102%.

**Q.** And the inhibition (HeLa [3])?
**A.** Its inhibition is 79.6 to 105%.

**Q.** What about the inhibition (HeLa [4]) of the same molecule?
**A.** Its inhibition is 68.8 to 103%.

**Q.** And the inhibition (HeLa [5])?
**A.** The inhibition was 52.4 to 84.4%.

**Q.** What about the inhibition (HeLa [6]) of the same molecule?
**A.** Its inhibition is -7.5 to 25.7%.

**Q.** What about the inhibition (HeLa [11]) of the same molecule?
**A.** Its inhibition is -5.9 to 0.6%.

**Q.** With CCCCCCCC(=O)O[C@H]1[C@H]2C(=C(C)[C@@H]1OC(=O)CC(C)C)[C@@H]1OC(=O)[C@@](C)(O)[C@@]1(O)[C@@H](OC(=O)CCC)C[C@]2(C)OC(C)=O as the molecule, how does the IC50 [1] read?
**A.** The IC50 was 310 to 576 nM.

**Q.** What about the inhibition (HeLa [2]) of the same molecule?
**A.** The inhibition was 89.7 to 96.6%.

**Q.** And the inhibition (HeLa [3])?
**A.** The inhibition was 72.4 to 91.7%.

**Q.** What about the inhibition (HeLa [4]) of the same molecule?
**A.** Its inhibition is 40.2 to 84.1%.

**Q.** What about the inhibition (HeLa [11]) of the same molecule?
**A.** The inhibition was -8 to 21.4%.

**Q.** Which results are given for C/C=C(/C)C(=O)O[C@@H]1C[C@H]2C(=C1C)[C@@H]1OC(=O)[C@@](C)(O)[C@@]1(O)[C@@H](OC(=O)C=C(C)C)C[C@]2(C)OC(C)=O?
**A.** IC50 [1]: 204 to 268 nM; inhibition (HeLa [2]): 92 to 102%; inhibition (HeLa [3]): 87.1 to 102%; inhibition (HeLa [4]): 65.5 to 94.1%; inhibition (HeLa [5]): 12.1 to 55.6%; inhibition (HeLa [6]): -1.7 to 10.7%; inhibition (HeLa [7]): -4.7 to 4.6%; inhibition (HeLa [8]): -3.4 to 4.1%; inhibition (HeLa [9]): -3 to 3.3%; inhibition (HeLa [10]): -3.3 to 2.6%; inhibition (HeLa [11]): -2 to 1.7%

**Q.** For C/C=C(/C)C(=O)O[C@H]1C(C)=C2[C@H]([C@@H]1OC(=O)CCCCC)[C@@](C)(OC(C)=O)C[C@H](OC(=O)CCC)[C@@]1(O)[C@H]2OC(=O)[C@@]1(C)O, which IC50 [1] is on record?
**A.** Its IC50 is 73 to 90 nM.

**Q.** And the inhibition (HeLa [2])?
**A.** Its inhibition is 86.6 to 100%.

**Q.** And the inhibition (HeLa [3])?
**A.** Its inhibition is 91.1 to 105%.

**Q.** And the inhibition (HeLa [4])?
**A.** The inhibition was 90.8 to 104%.

**Q.** And the inhibition (HeLa [5])?
**A.** Its inhibition is 64.9 to 94.4%.

**Q.** And the inhibition (HeLa [6])?
**A.** The inhibition was 5.8 to 30.7%.

**Q.** And the inhibition (HeLa [7])?
**A.** Its inhibition is -2.2 to 7.9%.

**Q.** What about the inhibition (HeLa [8]) of the same molecule?
**A.** The inhibition was -5.9 to 4.6%.

**Q.** And the inhibition (HeLa [9])?
**A.** Its inhibition is -4.6 to 4.1%.

**Q.** What about the inhibition (HeLa [10]) of the same molecule?
**A.** The inhibition was -2.1 to 3.5%.

**Q.** And the inhibition (HeLa [11])?
**A.** The inhibition was -2.5 to 2%.

**Q.** Which IC50 [1] does the source give for C/C=C(/C)C(=O)O[C@H]1C(C)=C2[C@H]([C@@H]1OC(=O)CCCCCCC)[C@@](C)(OC(C)=O)C[C@H](OC(=O)[C@@H](C)CC)[C@@]1(O)[C@H]2OC(=O)[C@@]1(C)O here?
**A.** Its IC50 is 220 to 298 nM.

**Q.** And the inhibition (HeLa [2])?
**A.** The inhibition was 89.4 to 110%.

**Q.** And the inhibition (HeLa [3])?
**A.** Its inhibition is 91.1 to 109%.

**Q.** And the inhibition (HeLa [4])?
**A.** Its inhibition is 88.4 to 101%.

**Q.** And the inhibition (HeLa [5])?
**A.** The inhibition was 6.2 to 40.9%.

**Q.** What about the inhibition (HeLa [6]) of the same molecule?
**A.** Its inhibition is 2.9 to 27.6%.

**Q.** And the inhibition (HeLa [7])?
**A.** The inhibition was -1.3 to 3.8%.

**Q.** What about the inhibition (HeLa [8]) of the same molecule?
**A.** The inhibition was -1.6 to 2.8%.

**Q.** And the inhibition (HeLa [9])?
**A.** The inhibition was -3.2 to 2.2%.

**Q.** What about the inhibition (HeLa [10]) of the same molecule?
**A.** The inhibition was -4.2 to 2.5%.

**Q.** What about the inhibition (HeLa [11]) of the same molecule?
**A.** Its inhibition is -2.2 to 2.4%.
